Experimental findings from ChEMBL document CHEMBL1146754, “Estrogen receptor ligands. Part 4: The SAR of the syn-dihydrobenzoxathiin SERAMs” (Bioorg Med Chem Lett, 2004) are described below.

Data set [1] is filed under the species Rattus norvegicus. The data set can be described thus: (§1) Plasma clearance of the compound in female Sprague-Dawley rats. Format: ADME, organism-based. As to conditions: in vivo. In short, it runs like this:
(§2)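 Female Sprague–Dawley rats were dosed intravenously at 1 mpk (n = 2) and orally at 2 mpk (n = 3) for pharmacokinetic evaluation.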

The species entered for data set [2] is Rattus norvegicus. The data set can be described thus: (§3) Bioavailability in rat (Sprague-Dawley) (female). Format: ADME, organism-based. The conditions noted are these: in vivo. In short, it runs like this: as §2
The species named for data set [3] is Rattus norvegicus. The data set can be described thus: (§4) Half life period in female Sprague-Dawley rats. In kind it is ADME, organism-based. As to conditions: in vivo. Put shortly: as §2
For data set [4], the target named is T1, Estrogen receptor (Rattus norvegicus) (UniProt P06211+Q62986). As to conditions: at 1 mg/kg.
Data set [5] deals with T1, Estrogen receptor (Rattus norvegicus). As to conditions: at 1 mg/kg. This is another data set of the same source.
The target is the same in data set [6]. The conditions noted are these: at 1 mg/kg. This is another data set of the same source.
Data set [7] deals with T2, Estrogen receptor (Homo sapiens, UniProt P03372).
T2 sequence (P03372 whole entry): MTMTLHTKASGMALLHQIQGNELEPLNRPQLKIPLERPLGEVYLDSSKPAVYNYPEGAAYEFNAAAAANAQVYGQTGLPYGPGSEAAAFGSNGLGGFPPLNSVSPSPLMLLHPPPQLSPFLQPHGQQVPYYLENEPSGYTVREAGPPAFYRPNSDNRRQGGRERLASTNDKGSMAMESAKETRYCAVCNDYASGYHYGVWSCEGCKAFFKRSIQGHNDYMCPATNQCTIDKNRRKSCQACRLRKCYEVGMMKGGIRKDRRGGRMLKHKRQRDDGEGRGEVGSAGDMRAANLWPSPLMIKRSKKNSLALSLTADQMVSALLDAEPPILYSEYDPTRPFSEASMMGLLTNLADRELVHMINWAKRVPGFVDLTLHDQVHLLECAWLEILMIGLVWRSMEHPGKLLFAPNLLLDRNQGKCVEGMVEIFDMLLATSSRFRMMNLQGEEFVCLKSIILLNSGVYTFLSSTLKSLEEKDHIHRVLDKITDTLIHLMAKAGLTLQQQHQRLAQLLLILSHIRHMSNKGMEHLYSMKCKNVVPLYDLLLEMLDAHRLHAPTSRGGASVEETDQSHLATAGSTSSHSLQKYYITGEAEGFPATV

Data set [8] concerns the target T1, Estrogen receptor (Rattus norvegicus). As to conditions: at 1 mg/kg. The source holds these as a separate data set.
Data set [9] has as its target T3, Estrogen receptor beta (Homo sapiens, UniProt Q92731). The data set can be described thus: Agonist effect in transcriptional activation in HEK293 cells expressing human estrogen receptor beta; NA= not active. Format: functional, cell-based.
The target in data set [10] is T3, Estrogen receptor beta.
Data set [11] deals with T2, Estrogen receptor. The data set can be described thus: Agonist effect in transcriptional activation in HEK293 cells expressing human estrogen receptor alpha; NA= not active. Format: functional, cell-based.
Data set [12] can be described thus: as §1. Format: ADME, organism-based. As to conditions: female, Sprague-Dawley, rat, plasma. Put shortly: as §2
Data set [13] is described as follows: as §3. In kind it is ADME, organism-based. The conditions noted are these: female, Sprague-Dawley, in vivo. Put shortly: as §2
A short description of data set [14]: as §4. Format: ADME, organism-based. As to conditions: female, Sprague-Dawley, rat, in vivo. Put shortly: as §2

T3 sequence (Q92731 whole entry): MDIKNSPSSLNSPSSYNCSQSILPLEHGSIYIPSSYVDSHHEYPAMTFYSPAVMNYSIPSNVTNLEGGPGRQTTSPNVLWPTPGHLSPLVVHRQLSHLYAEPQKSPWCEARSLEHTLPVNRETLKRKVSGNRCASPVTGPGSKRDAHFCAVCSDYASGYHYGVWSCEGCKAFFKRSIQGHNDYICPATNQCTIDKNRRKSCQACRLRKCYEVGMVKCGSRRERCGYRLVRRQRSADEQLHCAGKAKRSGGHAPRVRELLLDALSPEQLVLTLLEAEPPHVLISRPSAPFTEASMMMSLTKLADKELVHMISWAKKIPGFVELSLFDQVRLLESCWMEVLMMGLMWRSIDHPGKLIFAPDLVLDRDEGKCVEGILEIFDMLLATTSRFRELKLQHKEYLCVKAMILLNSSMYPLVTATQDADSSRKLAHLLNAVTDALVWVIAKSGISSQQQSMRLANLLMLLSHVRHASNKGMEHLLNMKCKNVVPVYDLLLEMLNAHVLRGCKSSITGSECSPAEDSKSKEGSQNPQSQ

`Oc1ccc([C@@H]2Sc3cc(O)ccc3O[C@@H]2c2ccc(OCCN3CCCCC3)cc2)cc1` (stereo in doubt; 11) had a CL in the data set listed under Rattus norvegicus [1] of 5 mL/min/kg. For the same compound, the F in the data set listed under Rattus norvegicus [2] was 31%. This compound also registered a T1/2 in the data set listed under Rattus norvegicus [3] of 3.8 h.
For `Oc1ccc([C@@H]2Sc3cc(O)ccc3O[C@@H]2c2ccc(OCCN3CCCCC3)cc2)cc1` (stereo in doubt; 11L) [listing 1 of 2 here], in that order: 31 mL/min/kg, 10% and 1.6 h.
In the case of `Oc1ccc([C@@H]2Sc3cc(O)ccc3O[C@@H]2c2ccc(OCCN3CCCCC3)cc2)cc1` (stereo in doubt; 11L) [listing 2 of 2 here], the Estrogenic effect in data set [4] amounted to 1%. In data set [5], this compound had an Antagonism of 16%.
The term IC50 denotes the concentration at which inhibition is half-maximal. The low end stands for greater potency in that assay, the high end for weaker potency in that assay. Compound `CC1CCCC(C)N1CCOc1ccc([C@@H]2Oc3ccc(O)cc3S[C@@H]2c2cccc(O)c2)cc1` (stereo partly specified) yielded an Estrogenic effect in data set [6] of 30%. In addition, the IC50 at Estrogen receptor [7] is 3.4 nM; at Estrogen receptor beta [9], “Not Active”; against Estrogen receptor beta [10], 350 nM; at Estrogen receptor [11], “Not Active”. This compound also showed an Antagonism in data set [8] of 43%.
One may read the clearance as the rate of elimination divided by the concentration. Broadly, the bioavailability is the share of a dose that reaches the circulation, judged against a reference dose that is usually intravenous. The low end stands for little systemic uptake, the high end for much systemic uptake. One may read the half-life as the time needed for the level to fall by half in the phase considered. Read a low half-life as rapid decline. For the compound `Oc1ccc([C@H]2Sc3c(ccc(O)c3F)O[C@H]2c2ccc(OCCN3CCCCC3)cc2)cc1`, the IC50 on Estrogen receptor [7] amounted to 1 nM; against Estrogen receptor beta [10], 18 nM. In addition, the clearance in data set [12] turned out to be 18 mL/min/kg. In [13], this compound showed a bioavailability of 37%. The half-life in data set [14] is 3.1 h. This compound gave an Estrogenic effect in data set [4] of 1%. In data set [5], this compound showed an Antagonism of 100%.
